Active and inactive are the calls of the source. The rule behind the calls is not given here.
Columns and labels:
PBMC [1] = experiment: Immunostimulatory activity against human PBMC assessed as suppression of IL-13 production at 22 uM after 72 hrs; format: functional
Procedure, shortened: (§1)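 Unstimulated PBMCs and PHA-blasts from three donors, in three independent experiments, cultured with test compound at 20 μg/ml (21 or 22 μM). Supernatants collected after 72 h. The cytokine profile was read on a Bio-Plex 27-plex human cytokine bead immunoassay, using beads coupled to cytokine-specific monoclonal antibodies and run per the kit instructions.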

PBMC [2] = experiment: Immunostimulatory activity against human PBMC assessed as IL-6 production at 22 uM after 72 hrs; format: functional, cell-based; procedure, shortened: as §1
[3] = tested on: Human immunodeficiency virus 1; experiment: Binding affinity to HIV-1 3B gp120 assessed as association rate constant after 6 mins by SPR analysis in presence of 10 mM CaCl2
PBMC [4] = experiment: Cytotoxicity against human PBMC cells at 50 uM after 7 days; format: cell-based; settings: 168 h
PBMC [5] = experiment: Immunostimulatory activity against human PBMC assessed as IL-12 production at 22 uM after 72 hrs; format: functional, cell-based; procedure, shortened: as §1
[6] = tested on: Human immunodeficiency virus 1; experiment: Antiviral activity against X4 tropic HIV-1 group O isolate BCF06 infected in human PBMC assessed as inhibition of viral replication […] by ELISA; format: functional, organism-based; settings: Human immunodeficiency virus 1, group O isolate BCF06
Procedure, shortened: (§2)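 PBMCs from healthy donors were stimulated with PHA (2 μg/ml) for 3 days, then seeded at 0.5 × 10^6 cells/well in RPMI 1640 with 10% FCS, IL-2 (25 U/ml) and compound. Virus was added at a final 250 pg p24/ml. Supernatant was taken at day 12 for p24 antigen ELISA.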

[7] = tested on: Human immunodeficiency virus 1; experiment: Ratio of EC90 to EC50 for X4 tropic HIV-1 clade D isolate UG270 infected in human PBMC; format: functional
Procedure, shortened: (§3)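 PBMCs from healthy donors were PHA-stimulated (2 μg/ml, 3 days, 37°C), then seeded at 0.5 × 10^6 per well with compound dilutions in RPMI 1640 with 10% FCS and IL-2 (25 U/ml). Virus was added at 250 pg p24 or p27/ml final. On day 12, supernatant HIV-1 p24 or HIV-2 p27 was measured by ELISA, giving EC50 and EC90.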

PBMC [8] = experiment: Immunostimulatory activity against human PBMC assessed as suppression of G-CSF production at 22 uM after 72 hrs; format: functional; procedure, shortened: as §1
PBMC [9] = experiment: Immunostimulatory activity against human PBMC assessed as IL-2 production at 21 uM after 72 hrs; format: functional, cell-based; procedure, shortened: as §1
[10] = tested on: Human immunodeficiency virus 1; experiment: Binding affinity to HIV-1 HXB2 gp41 assessed as association rate constant after 6 mins by SPR analysis in presence of 10 mM CaCl2
[11] = Aqueous solubility of the compound at physiological pH; format: physicochemical; settings: aqueous medium
[12] = Cytotoxicity against human HeLa cells after 3 to 4 days; format: cell-based
Procedure, shortened: (§4)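 Cells seeded at 20,000–75,000 per well with compound dilutions, incubated 3–4 days at 37°C, and counted on a Coulter particle counter; CC50 is the concentration inhibiting proliferation by 50%.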

[13] = Cytotoxicity against human C8166 cells after 3 to 4 days; format: cell-based; procedure, shortened: as §4
[14] = tested on: Human immunodeficiency virus 1; experiment: Antiviral activity against HIV-1 3B infected in human HUT78 cells assessed as prevention of syncytium formation between persistently HIV-1 3B-infected HUT-78 cells and uninfected SupT1 cells after 3 to 4 days by ELISA; format: functional, organism-based; settings: Human immunodeficiency virus 1, 3B, SUP-T1
PBMC [15] = experiment: Immunostimulatory activity against human PBMC assessed as suppression of RANTES production at 22 uM after 72 hrs; format: functional
PBMC [16] = experiment: Immunostimulatory activity against human PBMC assessed as FGF production at 22 uM after 72 hrs; format: functional, cell-based
[17] = Binding affinity to HIV-1 3B gp120 assessed as dissociation rate constant after 6 mins by SPR analysis in presence of 10 mM CaCl2; parameters: species or system Human immunodeficiency virus 1
PBMC [18] = experiment: Immunostimulatory activity against human PBMC assessed as MIP-1beta production at 22 uM after 72 hrs; format: functional, cell-based; procedure, shortened: as §1
PBMC [19] = experiment: Immunostimulatory activity against human PBMC assessed as IL-13 production at 22 uM after 72 hrs; format: functional, cell-based; procedure, shortened: as §1
[20] = tested on: Human immunodeficiency virus 1; experiment: Ratio of EC90 to EC50 for R5 tropic HIV-1 clade B isolate US2 infected in human PBMC; format: functional; procedure, shortened: as §3
[21] = tested on: Human immunodeficiency virus 1; experiment: Ratio of EC90 to EC50 for R5 tropic HIV-1 clade A isolate UG273 infected in human PBMC; format: functional; procedure, shortened: as §3
[22] = tested on: Human immunodeficiency virus 1; experiment: Antiviral activity against HIV-1 3B infected in human C8166 cells assessed as inhibition of virus-induced cytopathicity after 3 to 4 days by microscopic analysis; format: functional, organism-based; settings: Human immunodeficiency virus 1, 3B
Procedure, shortened: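 CEM or C8166 cells at 5 × 10^5/ml infected with HIV-1 at 100 CCID50 per ml, then mixed 1:1 with compound dilutions and held at 37°C for 3–4 days. Giant cells were counted microscopically at ×100 against untreated infected cultures. EC50 is the concentration cutting syncytium formation by 50%.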

[23] = tested on: Human immunodeficiency virus 2; experiment: Antiviral activity against HIV-2 ROD infected in human MT4 cells assessed as inhibition of virus-induced cytopathicity after 7 days by trypan blue staining; format: functional, organism-based; settings: Human immunodeficiency virus 2, ISOLATE ROD, MT4, 168 h
[24] = tested on: Human immunodeficiency virus 1; experiment: Binding affinity to HIV-1 3B gp120 after 6 mins by SPR analysis at pH 4
[25] = tested on: Human immunodeficiency virus 1; experiment: Antiviral activity against X4 tropic HIV-1 3B infected in human PBMC assessed as inhibition of viral replication […] by ELISA; format: functional, organism-based; settings: Human immunodeficiency virus 1, 3B; procedure, shortened: as §2
PBMC [26] = experiment: Immunostimulatory activity against human PBMC assessed as IL-4 production at 21 uM after 72 hrs; format: functional, cell-based; procedure, shortened: as §1
[27] = tested on: Human immunodeficiency virus 1; experiment: Ratio of ka for HIV-1 3B gp120 to ka for HIV-1 HXB2 gp41
[28] = tested on: Human immunodeficiency virus 1; experiment: Ratio of KD for HIV-1 HXB2 gp41 to KD for HIV-1 3B gp120
Procedure, shortened: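 SPR was run at 25°C. HIV-1 IIIB gp120 (CHO-derived, 122 RU) and HXB2 gp41 (Pichia-derived, 58 RU) were amine-coupled to a CM5 chip. Compound (2.5–40 μM, 2-fold steps) in HBS-P pH 7.4 with 10 mM CaCl2 was injected for 2 min at 45 μl/min, and dissociation was followed for 6 min. Apparent ka, kd and KD came from a 1:1 model fit of the three lowest concentrations.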

[29] = tested on: Human immunodeficiency virus 1; experiment: Ratio of EC50 for compound pretreated HIV-1 3B isolate 42 harboring gp120 mutant infected in human CEM cells to EC50 for HIV-1 3B expressing wild type gp120; format: functional, CCRF-CEM
[30] = Chemical stability of the compound in 7mM sodium phosphate buffer after 4 days by HPLC at pH 4; format: physicochemical; settings: pH 4, 96 h
Procedure, shortened: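 1 mM compound held 4 days in PBS at 50°C, or in 7 mM sodium phosphate pH 4.0 at room temperature; then analysed by reverse-phase HPLC (phosphate/heptanesulfonate pH 3.2 buffer–acetonitrile gradient, 1 ml/min).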

[31] = tested on: Human immunodeficiency virus 1; experiment: Antiviral activity against HIV-1 3B cells infected in human PBMC cells assessed as inhibition of virus-induced cytopathicity after 3 to 4 days by microscopic analysis; format: functional, organism-based; settings: Human immunodeficiency virus 1, 3B

Compound	fold change (FC) (PBMC [1])	Activity (PBMC [2])	Ka [3] [×10⁴ /M/s]	Activity (PBMC [5])	EC50 [6] [µM]	Ratio [7]	fold change (FC) (PBMC [8])	Activity (PBMC [9])	Ka [10] [×10³ /M/s]	CC50 [12] [µM]	CC50 [13] [µM]	EC50 [14] [µM]	fold change (FC) (PBMC [15])	Activity (PBMC [16])	Kd [17] [×10⁻³ /s]	Activity (PBMC [18])	Activity (PBMC [19])	Ratio [20]	Ratio [21]	EC50 [22] [µM]	further results
CN[C@@H]1[C@H](O[C@@H]2OC[C@@H](O)[C@H](O)[C@H]2O)[C@@H](O)[C@H](O[C@H]2c3cc(C)c(C(=O)N[C@H](C)C(=O)O)c(O)c3-c3c(cc4c(c3O)C(=O)c3cc(OC)cc(O)c3C4=O)[C@@H]2O)O[C@@H]1C [PRADIMICIN A]	2	inactive	1.49	inactive	1.6	2	2	inactive	1.96	> 50	> 50	3.4	4	inactive	6.1	inactive	inactive	2	2	2.6	Activity (PBMC [4]): > 95%; solubility [11]: > 20 µM; EC50 [23]: 5 µM; Activity [24]: Active; EC50 [25]: 2.6 µM; Activity (PBMC [26]): inactive
CN[C@@H]1[C@H](O[C@@H]2O[C@H](CO)[C@@H](O)[C@H](OS(=O)(=O)O)[C@H]2O)[C@@H](O)[C@H](O[C@H]2c3cc(C)c(C(=O)N[C@H](C)C(=O)O)c(O)c3-c3c(cc4c(c3O)C(=O)c3cc(OC)cc(O)c3C4=O)[C@@H]2O)O[C@@H]1C [PRADIMICIN S]	2	inactive	1.27	inactive	4.4	2	2	inactive	2.73	> 230	> 230	6	4	inactive	5.11	inactive	inactive	2	2	5.1	ka ratio [27]: 10; Ratio [28]: 30; Ratio EC50 [29]: >=20; Stability [30]: Stable; EC50 [23]: 4.7 µM; Activity [24]: Active; EC50 [25]: 8.5 µM; EC50 [31]: 8.5 µM; Activity (PBMC [26]): inactive
